Results published in ChEMBL document CHEMBL1134661, “N-Benzylpolyamines as vectors of boron and fluorine for cancer therapy and imaging: synthesis and biological evaluation” (J Med Chem, 2001).
pIC50: −log10 of the molar value. Several values for one entry are separate records, joined by “and”; a condition that tells them apart may be missing. Equal entries are not always repeated.

Key:
3LL cell line [1] = experiment: accumulation of compound in 3LL cells was measured without DFMO by HPLC at 250 uM dose; format: functional, Mus musculus
How it was run: (§1)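 3LL cells exposed 24 h to derivative, BSH or BPA, with or without prior 24 h incubation with 5 mM DFMO; intracellular drug measured by ion-pair reversed-phase HPLC with o-phthalaldehyde fluorescence, or cellular boron by ICP-AES, per mg protein; mean ± SD; Student's t-test, p < 0.01.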

CHO [2] = experiment: Compound was tested for accumulation in CHO cells by HPLC at 250 uM dose; format: functional, Cricetulus griseus
How it was run: (§2)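 CHO or polyamine-transport-deficient CHO-MG cells (proline 2 µg/mL added for CHO-MG), RPMI 1640 with 10% FCS, 37 °C, 5% CO2; seeded at 5 × 10⁴ cells/mL, derivative added 24 h later for 24 h; trypsin/EDTA harvest, three PBS washes, sonication in 0.2 N perchloric acid; derivative measured by ion-pair reversed-phase HPLC with o-phthalaldehyde/N-acetylcysteine fluorescence; per mg protein (Folin); mean ± SD.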

CHO-MG [3] = experiment: Compound was tested for accumulation in CHO-MG cells by HPLC at 250 uM dose; format: functional, Cricetulus griseus; how it was run: as §2
3LL cell line [4] = experiment: accumulation of compound in 3LL cells was measured with DFMO by HPLC at 250 uM dose; format: functional, Mus musculus; how it was run: as §1
3LL cell line [5] = experiment: accumulation of compound in 3LL cells was measured with DFMO by HPLC at 50 uM dose; format: functional, Mus musculus; how it was run: as §1
3LL cell line [6] = experiment: accumulation of compound in 3LL cells was measured without DFMO by HPLC at 50 uM dose; format: functional, Mus musculus; how it was run: as §1
3LL cell line [7] = experiment: Effect on the growth of 3LL cells by DFMO pretreatment at 48 hr incubation; format: functional, cell-based; settings: Mus musculus
How it was run: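 3LL cells given 5 mM DFMO 24 h after seeding for a 24 h preincubation, then 48 h with spermidine or derivative; MTT readout; growth expressed relative to cells treated with DFMO only; mean ± SEM.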

3LL cell line [8] = experiment: Effect on the growth of 3LL cells was evaluated using an MTT assay at 48 hour incubation; format: functional, cell-based; settings: Mus musculus
3LL cell line [9] = experiment: Effect on the growth of 3LL cells was evaluated using an MTT assay at 72 hour incubation; format: functional, cell-based; settings: Mus musculus
3LL cell line [10] = experiment: spermidine levels in 3LL cells after the treatment of 50 uM of Compound; format: functional, cell-based; settings: Mus musculus
How it was run: (§3)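 3LL cells incubated 24 h with derivative, some after 24 h pretreatment with 5 mM DFMO; perchloric acid extracts analyzed for putrescine, spermidine and spermine by ion-pair reversed-phase HPLC with o-phthalaldehyde post-column fluorescence, normalized to protein (Folin); mean ± SD.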

3LL cell line [11] = experiment: spermine levels in 3LL cells after the treatment of 50 uM of Compound; format: functional, cell-based; settings: Mus musculus; how it was run: as §3
CHO [12] = experiment: Compound was tested for accumulation in CHO cells by HPLC at 50 uM dose; format: functional, Cricetulus griseus; how it was run: as §2
CHO-MG [13] = experiment: Compound was tested for accumulation in CHO-MG cells by HPLC at 50 uM dose; format: functional, Cricetulus griseus; how it was run: as §2
Nucleic Acid [14] = experiment: (§4) DNA binding affinity (conc to decrease the fluorescence of the ethidium bromide-DNA complex by 50%); format: nucleic-acid assay, Bos taurus
3LL cell line [15] = experiment: accumulation of compound in 3LL cells was measured with DFMO by ICP-AES at 50 uM dose; format: functional, Mus musculus; how it was run: as §1
3LL cell line [16] = experiment: accumulation of compound in 3LL cells was measured without DFMO by ICP-AES at 50 uM dose; format: functional, Mus musculus; how it was run: as §1
U-251 [17] = experiment: Compound was tested for accumulation of (50 uM) boronated polyamines in human U251 glioblastoma cells; format: functional
How it was run: (§5)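 Rat C6, human U251 glioblastoma or murine B16 melanoma cells exposed 24 h to 50 µM boron-containing derivative, either directly or after 24 h preincubation with 5 mM DFMO; washed cells sonicated in 0.2 N perchloric acid, derivative quantified by ion-pair reversed-phase HPLC with o-phthalaldehyde fluorescence detection, normalized to protein; mean ± SD.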

[18] = Compound was tested for accumulation of (50 uM) boronated polyamines in rat C6 glioblastoma cells; format: functional; how it was run: as §5
[19] = Compound was tested for accumulation of (50 uM) boronated polyamines in murine B16 melanoma cells; format: functional; how it was run: as §5
3LL cell line [20] = experiment: accumulation of compound in 3LL cells was measured with DFMO by HPLC at 10 uM dose; format: functional, Mus musculus; how it was run: as §1
3LL cell line [21] = experiment: accumulation of compound in 3LL cells was measured without DFMO by HPLC at 10 uM dose; format: functional, Mus musculus; how it was run: as §1
3LL cell line [22] = experiment: putrescine levels in 3LL cells after the treatment of 250 uM of Compound; format: functional, cell-based; settings: Mus musculus; how it was run: as §3
3LL cell line [23] = experiment: spermidine levels in 3LL cells after the treatment of 250 uM of Compound; format: functional, cell-based; settings: Mus musculus; how it was run: as §3
3LL cell line [24] = experiment: spermine levels in 3LL cells after the treatment of 250 uM of Compound; format: functional, cell-based; settings: Mus musculus; how it was run: as §3
U-251 [25] = experiment: Compound was tested for accumulation of (50 uM) boronated polyamines in human U251 glioblastoma cells incubated with 5 mM DFMO; format: functional; how it was run: as §5
[26] = Compound was tested for accumulation of (50 uM) boronated polyamines in murine B16 melanoma cells ncubated with 5 mM DFMO; format: functional; how it was run: as §5
[27] = Compound was tested for accumulation of (50 uM) boronated polyamines in rat C6 glioblastoma cells incubated with 5 mM DFMO; format: functional; how it was run: as §5
3LL cell line [28] = experiment: spermine levels in 3LL cells after the treatment of 10 uM of Compound; format: functional, cell-based; settings: Mus musculus; how it was run: as §3
3LL cell line [29] = experiment: accumulation of compound in 3LL cells was measured with DFMO by HPLC at 1 uM dose; format: functional, Mus musculus; how it was run: as §1
3LL cell line [30] = experiment: accumulation of compound in 3LL cells was measured without DFMO by HPLC at 1 uM dose; format: functional, Mus musculus; how it was run: as §1
3LL cell line [31] = experiment: spermine levels in 3LL cells after the treatment of 1 uM of Compound; format: functional, cell-based; settings: Mus musculus; how it was run: as §3
CHO [32] = experiment: Compound was tested for accumulation in CHO cells by HPLC at 10 uM dose; format: functional, Cricetulus griseus; how it was run: as §2
Nucleic Acid [33] = experiment: as §4; format: nucleic-acid assay

| Structure (SMILES) | Activity (3LL cell line [5]) | Activity (3LL cell line [6]) [nmol/mg protein] | pIC50 (3LL cell line [7]) | pIC50 (3LL cell line [8]) | pIC50 (3LL cell line [9]) | Level (nM (mg of protein)-1) (3LL cell line [10]) | Level (nM (mg of protein)-1) (3LL cell line [11]) | Accumulation (CHO [12]) | pIC50 (Nucleic Acid [14]) | Activity (3LL cell line [21]) | also measured |
| --- | --- | --- | --- | --- | --- | --- | --- | --- | --- | --- | --- |
| CC1(C)COB(c2cccc(CN(CCCN)CCCCN)c2)OC1.Cl | – | – | – | – | – | – | – | – | – | – | Activity (3LL cell line [1]): 4.52 nM (mg of protein)-1; Accumulation (CHO [2]): 5.65 nM (mg of protein)-1; Accumulation (CHO-MG [3]): 3.71 nM (mg of protein)-1; Activity (3LL cell line [4]): 3.93 nM (mg of protein)-1 |
| Cl.NCCCCNCc1ccc(F)cc1 | 1.31 nM (mg of protein)-1 | 0.55 | < 5.00 | 3.25 | 3.33 | 0.92 | 11 | 0.9 nM (mg of protein)-1 | < 2.52 | – | Accumulation (CHO-MG [13]): 0.45 nM (mg of protein)-1 |
| Cl.NCCCCNCCCNCc1ccc(B(O)O)cc1 | 4.18 nM (mg of protein)-1 | – | < 6.00 | 3.08 | 3.40 | 0.14 | 7.25 | 4.78 nM (mg of protein)-1 | 4.43 | – | Activity (3LL cell line [15]): 5.68 nM (mg of protein)-1; Drug (3LL cell line [6]): 2.01 nM (mg of protein)-1; Activity (3LL cell line [16]): 2.7 nM (mg of protein)-1; Accumulation (U-251 [17]): 1.65 nM (mg of protein)-1; Activity [18]: 1.63 nM (mg of protein)-1; Accumulation [19]: 4.75 nM (mg of protein)-1 and 9.26 nM (mg of protein)-1 |
| Cl.NCCCCNCc1ccc(B(O)O)cc1 | 8.44 nM (mg of protein)-1 | 1.32 | < 4.30 | < 3.00 | < 3.00 | 1.07 | 7.52 | 5.76 nM (mg of protein)-1 | 2.86 | 0.52 nM (mg of protein)-1 | Activity (3LL cell line [20]): 3.37 nM (mg of protein)-1; Activity (3LL cell line [15]): 6.73 nM (mg of protein)-1; Activity (3LL cell line [16]): 1.29 nM (mg of protein)-1; Level (nM (mg of protein)-1) (3LL cell line [22]): 1.31; Level (nM (mg of protein)-1) (3LL cell line [23]): 2.28; Level (nM (mg of protein)-1) (3LL cell line [24]): 7.66; Accumulation (CHO-MG [13]): 0.51 nM (mg of protein)-1; Accumulation (U-251 [17]): 0.21 nM (mg of protein)-1; Accumulation (U-251 [25]): 0.22 nM (mg of protein)-1; Accumulation [26]: 20.41 nM (mg of protein)-1; Accumulation [27]: 0.41 nM (mg of protein)-1; Activity [18]: 0.09 nM (mg of protein)-1; Accumulation [19]: 5.77 nM (mg of protein)-1 |
| Cl.NCCCCNCc1ccccc1 | 1.03 nM (mg of protein)-1 | 0.34 | < 4.30 | 3.00 | 3.22 | 0.89 | 5.79 | 0.4 nM (mg of protein)-1 | 2.51 | – | Accumulation (CHO-MG [13]): 0.1 nM (mg of protein)-1 |
| NCCCCN [PUTRESCINE] | – | – | – | – | – | – | – | – | < 1.96 | – | – |
| Cl.NCCCCNCCCNCc1ccccc1 | – | – | 4.92 | 4.51 | 5.03 | – | – | 17.58 nM (mg of protein)-1 | 3.97 | 9 nM (mg of protein)-1 | Activity (3LL cell line [20]): 23.67 nM (mg of protein)-1; Level (nM (mg of protein)-1) (3LL cell line [28]): 7.23 |
| Cl.NCCCCN(CCCN)Cc1ccccc1 | 6.92 nM (mg of protein)-1 | 4.92 | < 4.00 | < 3.00 | < 3.00 | – | – | – | 3.51 | 2.59 nM (mg of protein)-1 | Activity (3LL cell line [20]): 5.52 nM (mg of protein)-1; Activity (3LL cell line [1]): 6.11 nM (mg of protein)-1; Level (nM (mg of protein)-1) (3LL cell line [23]): 4.15; Level (nM (mg of protein)-1) (3LL cell line [24]): 8.64; Accumulation (CHO [2]): 13.64 nM (mg of protein)-1; Accumulation (CHO-MG [3]): 5.55 nM (mg of protein)-1; Activity (3LL cell line [4]): 5.46 nM (mg of protein)-1 |
| NCCCCNCCCN [SPERMIDINE] | – | – | – | – | – | – | – | – | 4.01 | – | – |
| Cl.NCCCCNCCCNCc1ccc(F)cc1 | – | – | 6.30 | 5.33 | 5.64 | – | – | – | 3.47 | 12.87 nM (mg of protein)-1 | Activity (3LL cell line [29]): 12.19 nM (mg of protein)-1; Activity (3LL cell line [30]): 5.51 nM (mg of protein)-1; Level (nM (mg of protein)-1) (3LL cell line [31]): 8.25; Accumulation (CHO [32]): 9.4 nM (mg of protein)-1 |
| CC1(C)COB(c2ccc(CN(CCCN)CCCCN)cc2)OC1.Cl | 0.98 nM (mg of protein)-1 | 2.6 | < 5.00 | < 3.00 | < 3.00 | 8.92 | 7.4 | – | – | – | Activity (3LL cell line [15]): 1.83 nM (mg of protein)-1; Activity (3LL cell line [1]): 3.35 nM (mg of protein)-1; Activity (3LL cell line [16]): 3.46 nM (mg of protein)-1; Accumulation (CHO [2]): 5.05 nM (mg of protein)-1; Accumulation (CHO-MG [3]): 3.84 nM (mg of protein)-1; pIC50 (Nucleic Acid [33]): 3.99; Accumulation (U-251 [17]): 2.12 nM (mg of protein)-1 and 1.79 nM (mg of protein)-1; Activity (3LL cell line [4]): 2.55 nM (mg of protein)-1; Accumulation [18]: 2.92 nM (mg of protein)-1 and 2.5 nM (mg of protein)-1; Accumulation [19]: 0.92 nM (mg of protein)-1 and 0.45 nM (mg of protein)-1 |
